# Assay results reported in ChEMBL document CHEMBL1132374, “Sulfonamidopyrrolidinone factor Xa inhibitors: potency and selectivity enhancements via P-1 and P-4 optimization” (J Med Chem, 1999).
# What was measured:
# [1] = target: Prothrombin (Homo sapiens, UniProt P00734); test: Inhibition of human coagulation factor II
# Outline: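 Human thrombin, final 1 nM, in 0.05 M Tris, 0.15 M NaCl, 0.1% PEG-8000, pH 7.5, room temperature. Inhibitor preincubated with enzyme 30 min, then reaction started with Pefachrome TH (50 µM final). p-Nitroanilide release read continuously at 405 nm for 5 min, under 10% substrate consumed. IC50 taken from initial velocities; apparent Ki by Cheng-Prusoff, assuming competitive inhibition.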
# [2] = target: Coagulation factor X (Homo sapiens, UniProt P00742); test: Inhibition of human coagulation factor Xa
# [3] = target: Tissue factor (Homo sapiens) (UniProt P13726); test: (§1) Activated partial thromboplastin time measured; format: functional
# Outline: (§2)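 Citrated human, dog (mongrel) and rat (Sprague-Dawley) plasma, freshly thawed, mixed 1:1 with compound dilutions. Clotting started on an automatic coagulation timer with actin-activated cephaloplastin reagent and 0.035 M CaCl2. Value is the concentration that doubles plasma clotting time.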
# [4] = as §1; format: ADME; outline: as §2
# Chain of Coagulation factor X (P00742 41-179 limits assumed): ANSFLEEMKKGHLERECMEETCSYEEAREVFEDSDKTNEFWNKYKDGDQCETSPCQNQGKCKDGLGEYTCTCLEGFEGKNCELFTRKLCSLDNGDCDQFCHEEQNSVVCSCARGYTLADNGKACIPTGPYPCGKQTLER
# Chain of Coagulation factor X (P00742 235-488 limits assumed): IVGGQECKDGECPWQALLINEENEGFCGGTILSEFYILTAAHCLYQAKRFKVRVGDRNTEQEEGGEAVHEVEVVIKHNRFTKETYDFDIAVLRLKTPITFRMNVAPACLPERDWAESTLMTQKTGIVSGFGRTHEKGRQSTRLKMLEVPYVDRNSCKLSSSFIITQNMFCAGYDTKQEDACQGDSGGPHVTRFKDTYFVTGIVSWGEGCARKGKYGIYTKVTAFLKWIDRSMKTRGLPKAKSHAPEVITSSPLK
# Chain of Tissue factor (Homo sapiens) (P13726 whole entry): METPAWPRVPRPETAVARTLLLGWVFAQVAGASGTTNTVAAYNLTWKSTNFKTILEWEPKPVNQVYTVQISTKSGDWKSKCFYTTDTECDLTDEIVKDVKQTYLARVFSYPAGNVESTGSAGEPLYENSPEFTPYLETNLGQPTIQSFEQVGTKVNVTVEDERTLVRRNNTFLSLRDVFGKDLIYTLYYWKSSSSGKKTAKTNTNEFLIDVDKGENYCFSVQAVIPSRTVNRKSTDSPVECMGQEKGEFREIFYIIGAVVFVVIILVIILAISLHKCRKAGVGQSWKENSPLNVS
Compound,Ki [1],Ki [2],APTT [3],APTT [4]
COc1ccc2ccc(S(=O)(=O)N[C@H]3CCN(Cc4cccc(C(=N)N)c4)C3=O)cc2c1,1430 nM,,,
COC(=O)COc1ccc(C(=N)N)cc1CN1CC[C@H](NS(=O)(=O)c2ccc3ccc(OC)cc3c2)C1=O,263 nM,8 nM,,
N=C(N)c1cccc(CN2CC[C@H](NS(=O)(=O)c3ccc(-c4cccnc4)s3)C2=O)c1,> 4000 nM,41 nM,,
COc1ccc2ccc(S(=O)(=O)N(C)[C@H]3CCN(Cc4cc(C(=N)N)ccc4NC(C)=O)C3=O)cc2c1,> 4000 nM,919 nM,,
N=C(N)c1cccc(CN2CC[C@H](NS(=O)(=O)c3ccc(-c4ccccn4)cc3)C2=O)c1,4000 nM,150 nM,,
C[n+]1ccc(-c2ccc(S(=O)(=O)N[C@H]3CCN(Cc4cccc(C(=N)N)c4)C3=O)cc2)cc1,> 4000 nM,130 nM,,
N=C(N)c1ccc(N)c(CN2CC[C@H](NS(=O)(=O)c3ccc(-c4cccnc4)s3)C2=O)c1,2600 nM,6 nM,,
N=C(N)c1cccc(CN2CC[C@H](NS(=O)(=O)c3ccc(-c4cc[n+]([O-])cc4)cc3)C2=O)c1,> 4000 nM,330 nM,,
N=C(N)c1ccc(N)c(CN2CC[C@H](NS(=O)(=O)c3ccc(-c4ccon4)s3)C2=O)c1,2230 nM,7 nM,,
N=C(N)c1cccc(CN2CC[C@H](NS(=O)(=O)c3ccc(-c4ccncc4)s3)C2=O)c1,3000 nM,,,
N=C(N)c1cccc(CN2CC[C@H](NS(=O)(=O)c3ccc(-c4cccnc4)cc3)C2=O)c1,1960 nM,210 nM,,
N=C(N)c1cccc(CN2CC[C@H](NS(=O)(=O)c3ccc(-c4ccccn4)s3)C2=O)c1,> 4000 nM,140 nM,,
COc1ccc2ccc(S(=O)(=O)N(C)[C@H]3CCN(Cc4cc(C(=N)N)ccc4N)C3=O)cc2c1,201 nM,4 nM,,
COc1ccc2ccc(S(=O)(=O)N[C@H]3CCN(Cc4cc(C(=N)N)ccc4O)C3=O)cc2c1,206 nM,3 nM,,
COc1ccc2ccc(S(=O)(=O)N[C@H]3CCN(Cc4cc(C(=N)N)ccc4OCC(=O)O)C3=O)cc2c1,> 4000 nM,1300 nM,,
COc1nccc(-c2ccc(S(=O)(=O)N[C@H]3CCN(Cc4cccc(C(=N)N)c4)C3=O)s2)n1,> 4000 nM,150 nM,,
COc1ccc2ccc(S(=O)(=O)N(C)[C@H]3CCN(Cc4csc(C(=N)N)c4)C3=O)cc2c1,,,,1.5 µM

# More lines, now with the values ahead:
Ki [1],Ki [2],APTT [3],APTT [4],Compound
> 4000 nM,160 nM,,,N=C(N)c1cccc(CN2CC[C@H](NS(=O)(=O)c3ccc(-c4ccccc4)cc3)C2=O)c1
2220 nM,3 nM,,,N=C(N)c1ccc(O)c(CN2CC[C@H](NS(=O)(=O)c3ccc(-c4ccon4)s3)C2=O)c1
> 4000 nM,1200 nM,,,COc1ccc2ccc(S(=O)(=O)N[C@H]3CCN(Cc4cc(N)cc(C(=N)N)c4)C3=O)cc2c1
> 4000 nM,130 nM,,,N=C(N)c1cccc(CN2CC[C@H](NS(=O)(=O)c3ccc(-c4ccncc4)cc3)C2=O)c1
2800 nM,2 nM,0.32 µM,,N=C(N)c1ccc(O)c(CN2CC[C@H](NS(=O)(=O)c3ccc(-c4cccnc4)s3)C2=O)c1
278 nM,6 nM,,,COc1ccc2ccc(S(=O)(=O)N[C@H]3CCN(Cc4cc(C(=N)N)ccc4N)C3=O)cc2c1
> 4000 nM,2600 nM,,,Cn1ccnc1-c1ccc(S(=O)(=O)N[C@H]2CCN(Cc3cccc(C(=N)N)c3)C2=O)cc1
1050 nM,,,,COc1ccc2ccc(S(=O)(=O)N(C)[C@H]3CCN(Cc4cccc(C(=N)N)c4)C3=O)cc2c1
> 4000 nM,49 nM,,,N=C(N)c1cccc(CN2CC[C@H](NS(=O)(=O)c3ccc(-c4ccon4)s3)C2=O)c1
> 4000 nM,983 nM,,,COc1ccc2ccc(S(=O)(=O)N[C@H]3CCN(Cc4ccc(O)c(C(=N)N)c4)C3=O)cc2c1
4000 nM,130 nM,,,N=C(N)c1ccc(F)c(CN2CC[C@H](NS(=O)(=O)c3ccc(-c4cccnc4)s3)C2=O)c1
